Reference: ChEMBL document CHEMBL1142957, “Total structure and inhibition of tumor cell proliferation of laxaphycins” (J Med Chem, 2007)

How the values were obtained:
[1] = Cytotoxicity against vinblastine-resistant CEM/VLB100 cells after 72 hrs; format: cell-based; details: Homo sapiens, CEM/VLB100, 72 h
Procedure, shortened: (§1)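 Leukemic lymphoblasts (parent CCRF-CEM, Pgp-overexpressing CEM/VLB100, topo II-altered CEM/VM-1) grown in RPMI 1640 with 10% FCS and antibiotics, 37 °C, 5% CO2. Serial dilutions in medium added to 2 × 10⁵ cells/mL for 3 days, medium not renewed. Survivors counted on a Coulter counter. Triplicate, averaged.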

CCRF-CEM [2] = assay: Cytotoxicity against drug-sensitive CCRF-CEM cells after 72 hrs; format: cell-based; details: Homo sapiens; procedure, shortened: as §1
[3] = Cytotoxicity against teniposide-resistant CEM/VM1 cells after 72 hrs; format: cell-based; details: Homo sapiens, CEM-VM1, 72 h; procedure, shortened: as §1
CCRF-CEM [4] = assay: Ratio of IC50 for vinblastine-resistant CEM/VLB100 cells over IC50 for drug-sensitive CCRF-CEM cells; format: functional, Homo sapiens
CCRF-CEM [5] = assay: Ratio of IC50 for teniposide-resistant CEM/VM1 cells over IC50 for drug-sensitive CCRF-CEM cells; format: functional, Homo sapiens

CCCCCCC[C@@H]1CC(=O)N[C@@H](C(C)C)C(=O)N[C@@H]([C@@H](O)C(C)C)C(=O)N[C@@H](C)C(=O)N[C@H]([C@@H](O)C(C)C)C(=O)N[C@@H](CCC(N)=O)C(=O)N(C)[C@@H]([C@@H](C)CC)C(=O)N[C@H]([C@@H](O)C(N)=O)C(=O)N[C@@H]([C@@H](C)O)C(=O)N2C[C@H](O)C[C@H]2C(=O)N[C@H](CC(C)C)C(=O)N[C@@H]([C@@H](C)O)C(=O)N1 [LAXAPHYCIN B3]
IC50 [1]: 1350 nM | IC50 (CCRF-CEM [2]): 1500 nM | IC50 [3]: 1450 nM | Ratio IC50 (CCRF-CEM [4]): 0.9 | Ratio IC50 (CCRF-CEM [5]): 1
